pKi: −log10 of the molar value. Converted amounts (≈) assume the structure as drawn. The source made the active and inactive calls. The rule behind the calls is not given here.
Columns and labels:
[1] = biological target: T1, C-C chemokine receptor type 9 (Homo sapiens, UniProt P51686); experiment: Antagonist activity at CCR9 receptor in human MOLT4 cells assessed as inhibition of CCL25-induced increase in intracellular calcium level preincubated for 1 hr followed CCL25 addition by FLIPR assay; assay type: functional, cell-based, MOLT-4
T1 sequence (P51686 whole entry): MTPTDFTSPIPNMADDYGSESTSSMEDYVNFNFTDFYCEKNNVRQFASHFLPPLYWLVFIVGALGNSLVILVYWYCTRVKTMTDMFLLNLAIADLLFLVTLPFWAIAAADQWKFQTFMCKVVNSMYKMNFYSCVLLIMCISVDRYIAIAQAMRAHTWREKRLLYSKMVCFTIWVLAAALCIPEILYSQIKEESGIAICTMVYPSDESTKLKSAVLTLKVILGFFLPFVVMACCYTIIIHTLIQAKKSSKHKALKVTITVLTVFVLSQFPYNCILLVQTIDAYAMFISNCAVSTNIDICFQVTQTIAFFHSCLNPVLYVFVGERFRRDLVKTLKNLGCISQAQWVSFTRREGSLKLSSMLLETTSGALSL

[2] = Elimination half life in mouse at 1 mg/kg, iv; assay type: ADME, organism-based; details: in vivo, read-out: beta t1/2 (converted)
[3] = Absolute bioavailability in mouse at 1 mg/kg, iv 10 mg/kg, po; assay type: ADME, organism-based; details: in vivo
[4] = Metabolic stability of compound in mouse liver microsomes assessed as remaining compound at 37 deg C; assay type: ADME
[5] = Solubility of compound at pH 7.4 buffer; assay type: physicochemical
How it was run: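 Solubility was measured at pH 7.4. Each value is the mean of three replicates.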

[6] = Clearance in mouse at 1 mg/kg, iv; assay type: ADME, organism-based; details: in vivo
[7] = AUC in mouse at 10 mg/kg, po; assay type: ADME, organism-based; details: in vivo
[8] = tested on: Liver microsome; experiment: Metabolic stability of compound in human liver microsomes assessed as remaining compound at 37 deg C; assay type: ADME
How it was run: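 Test compound incubated with human liver microsomes at 37 °C. Loss of parent compound was followed over a 30 min period, and the percentage remaining is reported as the mean of 3 replicates.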

[9] = tested on: Mus musculus; experiment: Anticolitis activity in DSS-induced acute colitis C57BL/6 mouse model assessed as reduction in disease activity index at 10 mg/kg, po bid for 10 days; assay type: functional; details: C57BL/6, po, 240 h
[10] = tested on: Mus musculus; experiment: Anticolitis activity in DSS-induced acute colitis C57BL/6 mouse model assessed as reduction in disease activity index at 30 mg/kg, po bid for 10 days; assay type: functional; details: C57BL/6, po, 240 h
[11] = tested on: Mus musculus; experiment: Anticolitis activity in DSS-induced acute colitis C57BL/6 mouse model assessed as reduction in disease activity index at 100 mg/kg, po bid for 10 days; assay type: functional; details: C57BL/6, po, 240 h
[12] = tested on: Mus musculus; experiment: Anticolitis activity in DSS-induced acute colitis C57BL/6 mouse model assessed as reduction in disease activity index at 3 mg/kg, po bid for 10 days; assay type: functional; details: C57BL/6, po, 240 h
[13] = tested on: Mus musculus; experiment: Anticolitis activity in DSS-induced chronic colitis C57BL/6 mouse model assessed as reduction in disease activity index at 30 mg/kg, po bid for 30 days; assay type: functional, organism-based
[14] = tested on: Mus musculus; experiment: Anticolitis activity in DSS-induced acute colitis C57BL/6 mouse model assessed as reduction in disease activity index at 50 mg/kg, sc bid for 10 days; assay type: functional; design: scale not given: the % may be the effect or the level left
[15] = tested on: Mus musculus; experiment: Anticolitis activity in DSS-induced acute colitis C57BL/6 mouse model assessed as reduction in disease activity index at 30 mg/kg, sc bid for 10 days; assay type: functional; details: C57BL/6, sc, 240 h

| SMILES | pKi [1] | half-life [2] [h] | bioavailability [3] [%] | Stability [4] [%] | solubility [5] [µM] | clearance [6] [mL/min/kg] | AUC [7] [ng·h/mL] | Stability [8] [%] | inhibition in vivo at 10 mg/kg [9] [%] | inhibition in vivo at 30 mg/kg [10] [%] | inhibition in vivo at 100 mg/kg [11] [%] | inhibition in vivo at 3 mg/kg [12] [%] | Activity [13] | Activity [14] [%] | inhibition in vivo at 30 mg/kg [15] [%] |
| --- | --- | --- | --- | --- | --- | --- | --- | --- | --- | --- | --- | --- | --- | --- | --- |
| CC(C)(C)c1ccc(S(=O)(=O)Nc2ccc(Cl)c3c2C(=O)N(c2ccc(F)nc2)C3=O)cc1 | 7.72 | – | – | – | – | – | – | – | – | – | – | – | – | – | – |
| Cc1cccc(N2C(=O)c3c(Cl)ccc(NS(=O)(=O)c4ccc(C(C)(C)C)cc4)c3C2=O)n1 | – | 1.32 | 95 | 42 | 27 (≈ 13.1 µg/mL) | 2.34 | 67900 | 61 | – | – | – | – | – | – | – |
| Cc1ncccc1N1C(=O)c2c(Cl)ccc(NS(=O)(=O)c3ccc(C(C)(C)C)cc3)c2C1=O | – | 3.26 | 73 | 62 | 81 (≈ 39.2 µg/mL) | 2.6 | 46800 | 89 | – | – | – | – | – | – | – |
| COc1ccncc1N1C(=O)c2c(Cl)ccc(NS(=O)(=O)c3ccc(C(C)(C)C)cc3)c2C1=O | – | 1.03 | 100 | 60 | 10 (≈ 5 µg/mL) | 6.86 | 35600 | 81 | – | – | – | – | – | – | – |
| Cc1c(N2C(=O)c3c(Cl)ccc(NS(=O)(=O)c4ccc(C(C)(C)C)cc4)c3C2=O)ccc[n+]1[O-] | – | 1.28 | 48 | 76 | 114 (≈ 57 µg/mL) | 4.69 | 16200 | 71 | 27 | 51 | 86 | 41 | Active | – | – |
| CC(C)(C)c1ccc(S(=O)(=O)Nc2cccc3c2C(=O)N(Cc2cccnc2)C3=O)cc1 | 6.21 | – | – | – | – | – | – | – | – | – | – | – | – | – | – |
| CC(C)(C)c1ccc(S(=O)(=O)Nc2ccc(Cl)cc2C(=O)c2cc[n+]([O-])cc2)cc1 [VERCIRNON] | – | 0.16 | 22 | 9 | 6 (≈ 2.67 µg/mL) | 103 | 340 | 73 | – | – | – | – | – | 17 | – |
| CC(C)(C)c1ccc(S(=O)(=O)Nc2ccc(Cl)c3c2C(=O)N(Cc2cccc[n+]2[O-])C3=O)cc1 | – | 1.05 | 56 | 79 | 69 (≈ 34.5 µg/mL) | 2.57 | 36000 | 81 | 32 | 33 | 51 | – | Active | – | – |
| COc1ncccc1N1C(=O)c2c(Cl)ccc(NS(=O)(=O)c3ccc(C(C)(C)C)cc3)c2C1=O | 8.52 | 5.37 | 25 | 64 | 26 (≈ 13 µg/mL) | 1.73 | 24000 | 67 | – | – | – | – | – | – | – |
| CC(C)(C)c1ccc(S(=O)(=O)Nc2ccc(Cl)c3c2C(=O)N(Cc2ccc[n+]([O-])c2)C3=O)cc1 | – | 0.62 | 33 | 8 | 126 (≈ 63 µg/mL) | 3.92 | 13900 | 15 | 21 | 31 | 58 | – | Active | – | 24 |

Source: ChEMBL document CHEMBL3797083, “A New Series of Orally Bioavailable Chemokine Receptor 9 (CCR9) Antagonists; Possible Agents for the Treatment of Inflammatory Bowel Disease” (J Med Chem, 2016)
